Series [1] is described as follows: Inhibition of guinea pig mPGES1 expressed in CHO cells assessed as reduction in PGE2 production using PGH2 as substrate incubated for 10 mins followed by substrate addition measured for 1 min. Details: species or system Cavia porcellus. The gist of the method: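 Guinea pig mPGES-1 enzyme assay, run the same way as the human enzyme assay. IC50 for inhibition of PGE2 formation, read from curves built on at least two experiments, each in duplicate.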

Another series deals with CYP2D6 (Homo sapiens, UniProt P10635). Description: Inhibition of CYP2D6 in human liver microsomes at 10 uM after 20 mins in presence of NADPH by LC-MS/MS analysis. The format is ADME. The conditions noted are these: liver microsomes. A digest of the protocol:
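Percent inhibition of each CYP isoform by test compound at 10 µM, compared with a no-inhibitor control. Run in triplicate.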
A general note: Liver microsomes are a subcellular fraction often used to study metabolism.

Series [2] can be described thus: Protein binding in guinea pig plasma at 10 uM after 5 hrs by equilibrium dialysis based LC-MS/MS analysis. The series is classed as ADME, cell-free, Cavia porcellus. The conditions noted are these: read-out: PPB (converted). A digest of the protocol: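 Equilibrium dialysis at 10 μM compound; result expressed as percent bound.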
The target in series [3] is T1, Prostaglandin E synthase 3 (Homo sapiens) (UniProt Q15185).
T1 sequence (whole entry): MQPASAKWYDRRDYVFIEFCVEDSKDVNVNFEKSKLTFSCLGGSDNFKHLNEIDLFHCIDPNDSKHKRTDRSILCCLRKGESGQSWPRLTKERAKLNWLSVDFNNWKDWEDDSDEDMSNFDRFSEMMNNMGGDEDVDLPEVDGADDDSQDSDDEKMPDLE
As to the kind of experiment: Inhibition of cPGES in human U937 cells assessed as decrease in PGE2 production at 10 uM using arachidonic acid as substrate relative to control. The format is cell-based. The gist of the method:
(§1)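 Selectivity panel against other prostanoid-pathway enzymes. % inhibition values are means of at least two experiments, each in duplicate.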

A short description of series [4]: Metabolic stability in human liver microsomes assessed as parent compound remaining at 1 uM after 60 mins in presence of NADPH by LC-MS/MS analysis. The format is ADME, microsome. As to conditions: read-out: Stability. The gist of the method:
(§2)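 Compound incubated 60 min at 37 °C with human, rat or guinea pig liver microsomes; percent parent remaining, triplicates.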

Series [5] deals with T2, Prostacyclin synthase (Homo sapiens) (UniProt Q16647).
T2 sequence (whole entry): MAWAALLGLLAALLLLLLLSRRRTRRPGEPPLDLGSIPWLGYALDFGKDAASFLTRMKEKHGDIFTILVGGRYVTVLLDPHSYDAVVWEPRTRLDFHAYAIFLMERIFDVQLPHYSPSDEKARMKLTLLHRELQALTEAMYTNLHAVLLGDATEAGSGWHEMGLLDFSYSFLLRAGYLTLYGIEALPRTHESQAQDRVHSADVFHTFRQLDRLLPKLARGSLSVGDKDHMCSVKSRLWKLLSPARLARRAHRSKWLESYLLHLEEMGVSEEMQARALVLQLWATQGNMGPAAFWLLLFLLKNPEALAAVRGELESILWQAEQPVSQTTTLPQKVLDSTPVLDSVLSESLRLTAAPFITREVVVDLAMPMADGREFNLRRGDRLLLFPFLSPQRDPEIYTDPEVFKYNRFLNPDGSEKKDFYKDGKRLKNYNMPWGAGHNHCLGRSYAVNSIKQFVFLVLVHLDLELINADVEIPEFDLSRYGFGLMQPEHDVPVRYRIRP
Description: Inhibition of recombinant human PGIS expressed in CHO cells at 10 uM relative to control. The format is cell-based.

The next series has as its target hERG (KCNH2) (Homo sapiens, UniProt Q12809). As to the kind of experiment: Inhibition of human ERG at 10 uM by patch clamp assay relative to control. A digest of the protocol: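 hERG current measured by patch clamp with test compound at 10 µM; result given as % inhibition.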
In general terms: In patch-clamp work, channel activity is measured electrically.

The subject of a further series is CHO. As to the kind of experiment: Inhibition of rat mPGES1 expressed in CHO cells assessed as reduction in PGE2 production at 10 uM using PGH2 as substrate incubated for 10 mins followed by substrate addition measured for 1 min relative to control. The format is cell-based. The gist of the method: (§3)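 Rodent enzyme protocol run as for the human and guinea pig mPGES-1 enzyme assays; single-concentration percent inhibition.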

The target in series [6] is T3, Thromboxane-A synthase (Homo sapiens) (UniProt P24557).
T3 sequence (whole entry): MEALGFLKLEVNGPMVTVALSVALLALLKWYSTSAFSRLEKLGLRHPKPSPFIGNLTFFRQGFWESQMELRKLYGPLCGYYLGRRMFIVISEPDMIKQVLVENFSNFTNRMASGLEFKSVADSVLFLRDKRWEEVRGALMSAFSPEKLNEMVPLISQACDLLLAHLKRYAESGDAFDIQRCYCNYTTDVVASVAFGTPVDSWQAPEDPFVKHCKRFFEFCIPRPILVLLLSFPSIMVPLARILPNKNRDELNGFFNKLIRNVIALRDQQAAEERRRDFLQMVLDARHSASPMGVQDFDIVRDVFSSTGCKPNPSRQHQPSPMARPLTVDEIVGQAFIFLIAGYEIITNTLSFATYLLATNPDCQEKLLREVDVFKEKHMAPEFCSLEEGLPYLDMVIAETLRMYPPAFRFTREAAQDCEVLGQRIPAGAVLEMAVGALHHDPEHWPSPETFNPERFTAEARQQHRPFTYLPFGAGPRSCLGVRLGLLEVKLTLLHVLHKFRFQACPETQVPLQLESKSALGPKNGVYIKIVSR
As to the kind of experiment: Inhibition of TXAS (unknown origin) at 10 uM relative to control. The gist of the method: as §1

Series [7] concerns the target Hematopoietic prostaglandin D synthase (Homo sapiens) (UniProt O60760). Description: Inhibition of PGDS (unknown origin) at 10 uM relative to control. The gist of the method:
as §1

Series [8] deals with Prostaglandin E synthase 2 (Homo sapiens) (UniProt Q9H7Z7). Description: Inhibition of mPGES2 in A23187-stimulated human THP1 cells assessed as decrease in PGE2 production at 10 uM using arachidonic acid as substrate relative to control. The gist of the method:
as §1

Another series concerns the target T4, Prostaglandin E synthase (Homo sapiens, UniProt O14684).
T4 sequence (O14684 whole entry): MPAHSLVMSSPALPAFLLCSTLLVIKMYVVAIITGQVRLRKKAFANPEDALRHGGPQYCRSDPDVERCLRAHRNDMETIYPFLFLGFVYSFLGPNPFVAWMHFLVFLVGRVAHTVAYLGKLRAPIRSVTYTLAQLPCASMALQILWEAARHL
As to the kind of experiment: Inhibition of mPGES1 in human whole blood assessed as reduction in LPS-induced PGE2 production measured after 20 to 24 hrs.

Series [9] in a line: Inhibition of recombinant human COX2 assessed as decrease in PGE2 production at 10 uM using arachidonic acid as substrate preincubated for 15 mins prior to substrate addition for 5 mins relative to control. As to conditions: recombinant COX2, probe arachidonic acid.
The target of series [10] is T5, Prostaglandin E synthase (Mus musculus) (UniProt Q9JM51).
T5 sequence (whole entry): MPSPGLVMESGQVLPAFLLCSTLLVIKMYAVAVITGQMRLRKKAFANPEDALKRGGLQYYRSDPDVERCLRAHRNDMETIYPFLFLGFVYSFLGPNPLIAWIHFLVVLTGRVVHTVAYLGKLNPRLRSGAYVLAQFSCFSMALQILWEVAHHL
As to the kind of experiment: Inhibition of mouse mPGES1 expressed in CHO cells assessed as reduction in PGE2 production at 10 uM using PGH2 as substrate incubated for 10 mins followed by substrate addition measured for 1 min relative to control. The gist of the method: as §3

Series [11] is described as follows: Metabolic stability in rat liver microsomes assessed as parent compound remaining at 1 uM after 60 mins in presence of NADPH by LC-MS/MS analysis. The format is ADME, microsome. The conditions noted are these: read-out: Stability. The gist of the method:
as §2

Chain of CYP2D6 (P10635 whole entry, canonical isoform): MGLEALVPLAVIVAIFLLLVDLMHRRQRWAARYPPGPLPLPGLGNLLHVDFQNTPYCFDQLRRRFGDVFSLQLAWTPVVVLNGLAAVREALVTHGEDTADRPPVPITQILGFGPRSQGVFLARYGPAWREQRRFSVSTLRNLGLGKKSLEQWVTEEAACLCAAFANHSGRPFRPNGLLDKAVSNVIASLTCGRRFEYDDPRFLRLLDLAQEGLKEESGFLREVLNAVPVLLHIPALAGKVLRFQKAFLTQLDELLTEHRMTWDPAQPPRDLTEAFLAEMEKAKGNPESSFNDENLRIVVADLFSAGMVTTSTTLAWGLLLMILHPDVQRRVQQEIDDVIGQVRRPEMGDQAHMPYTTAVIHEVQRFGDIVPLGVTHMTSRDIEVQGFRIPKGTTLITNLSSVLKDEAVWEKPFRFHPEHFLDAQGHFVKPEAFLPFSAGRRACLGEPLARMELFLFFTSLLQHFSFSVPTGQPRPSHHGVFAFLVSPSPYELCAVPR
Chain of Hematopoietic prostaglandin D synthase (Homo sapiens) (O60760 whole entry): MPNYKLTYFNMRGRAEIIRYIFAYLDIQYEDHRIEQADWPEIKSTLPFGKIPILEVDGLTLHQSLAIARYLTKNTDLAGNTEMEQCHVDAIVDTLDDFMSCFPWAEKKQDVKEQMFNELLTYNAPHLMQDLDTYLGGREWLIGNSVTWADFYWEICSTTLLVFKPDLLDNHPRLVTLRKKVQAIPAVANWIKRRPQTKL
Chain of Prostaglandin E synthase 2 (Homo sapiens) (Q9H7Z7 whole entry): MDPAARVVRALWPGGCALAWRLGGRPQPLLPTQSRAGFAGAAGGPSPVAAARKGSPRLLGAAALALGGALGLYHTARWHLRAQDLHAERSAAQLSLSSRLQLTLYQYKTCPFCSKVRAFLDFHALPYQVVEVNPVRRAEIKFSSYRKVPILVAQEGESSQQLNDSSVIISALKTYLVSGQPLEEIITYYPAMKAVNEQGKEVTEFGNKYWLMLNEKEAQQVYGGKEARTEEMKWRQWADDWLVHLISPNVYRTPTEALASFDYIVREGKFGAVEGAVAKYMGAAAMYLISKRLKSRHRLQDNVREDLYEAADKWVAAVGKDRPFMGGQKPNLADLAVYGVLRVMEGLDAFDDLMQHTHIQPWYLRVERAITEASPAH
Chain of hERG (KCNH2) (Q12809 whole entry): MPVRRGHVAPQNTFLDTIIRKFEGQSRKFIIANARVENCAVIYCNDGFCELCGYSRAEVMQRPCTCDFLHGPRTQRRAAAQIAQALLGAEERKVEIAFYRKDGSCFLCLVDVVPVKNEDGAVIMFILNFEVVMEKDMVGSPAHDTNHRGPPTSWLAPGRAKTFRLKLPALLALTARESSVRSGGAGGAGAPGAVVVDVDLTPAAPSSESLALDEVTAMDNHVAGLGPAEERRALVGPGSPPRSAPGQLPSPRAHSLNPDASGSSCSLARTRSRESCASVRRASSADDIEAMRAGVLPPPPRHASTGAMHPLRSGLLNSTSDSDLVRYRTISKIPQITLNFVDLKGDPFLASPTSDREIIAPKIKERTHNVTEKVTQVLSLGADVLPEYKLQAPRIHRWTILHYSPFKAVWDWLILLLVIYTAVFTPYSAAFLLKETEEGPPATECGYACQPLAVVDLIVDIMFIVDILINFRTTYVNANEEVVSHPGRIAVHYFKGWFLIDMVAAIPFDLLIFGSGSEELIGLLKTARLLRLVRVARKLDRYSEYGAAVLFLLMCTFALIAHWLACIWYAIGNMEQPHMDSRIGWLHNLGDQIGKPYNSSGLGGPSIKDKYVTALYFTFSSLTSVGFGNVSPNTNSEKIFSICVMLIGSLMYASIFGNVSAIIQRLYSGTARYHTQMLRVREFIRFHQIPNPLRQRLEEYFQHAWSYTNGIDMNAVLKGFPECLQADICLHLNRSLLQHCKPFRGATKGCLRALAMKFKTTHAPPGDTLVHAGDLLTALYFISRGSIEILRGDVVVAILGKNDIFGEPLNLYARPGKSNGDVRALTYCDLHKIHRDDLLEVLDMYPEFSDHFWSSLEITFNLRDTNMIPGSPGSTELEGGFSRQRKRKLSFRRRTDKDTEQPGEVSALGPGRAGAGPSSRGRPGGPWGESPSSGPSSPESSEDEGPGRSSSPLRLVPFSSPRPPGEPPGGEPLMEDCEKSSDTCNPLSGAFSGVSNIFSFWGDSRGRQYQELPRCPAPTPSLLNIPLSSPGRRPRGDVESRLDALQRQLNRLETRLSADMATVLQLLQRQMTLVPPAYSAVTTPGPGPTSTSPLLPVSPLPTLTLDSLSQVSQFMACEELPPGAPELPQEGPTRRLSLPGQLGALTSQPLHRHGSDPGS

As usually defined, the IC50 is the concentration needed to halve the response being measured. By inhibition is commonly meant the change of the read-out against control, counted positive when it falls. For `CC1(C)Cc2c(c(C(=O)Nc3cc(C(F)(F)F)ccc3F)cc3nc(Nc4c(F)cccc4Cl)[nH]c23)O1`, the results for the IC50 (in series [1]; on Prostaglandin E synthase) were 0.014 µM and 0.256 µM, respectively. Further, the inhibition at 20 min, 10 µM at CYP2D6 stood at 12%. For the same compound, the fraction unbound at 5 h, 10 µM in series [2] was 0.0035. Also, the inhibition in series [3] was 4.2%; in series [5], 5.6%; in the series on CHO, 11.7%; in [6], 4.6%; in series [7], 5.8%; in series [8], 13.5%. For the same compound, the inhibition in series [10] was 14.4%. Moreover, the figures for the remaining at 1 h, 1 µM in series [4] and in series [11] were 89% and 96%, respectively. Further, the inhibition at 10 µM against hERG (KCNH2) turned out to be 5.8%. Also, in series [9], the inhibition at 5 min, 10 µM was 28.7%.
For `Cc1cccc(Cl)c1Nc1nc2cc(C(=O)Nc3cc(C(F)F)ccc3F)c3c(c2[nH]1)CC(C)(C)O3`, the results for the IC50 (in [1]; on Prostaglandin E synthase) were 0.046 µM and 0.162 µM, respectively. On CYP2D6, the inhibition at 20 min, 10 µM was 14%. Further, in series [2], the fraction unbound at 5 h, 10 µM was 0.0158. The inhibition amounted to 11% in [3]; 20.1% in [5]; 0.7% in the series on CHO; 17.2% in series [6]; 27.6% in [7]; 3.8% in series [8]. The inhibition in [10] is 2.5%. Moreover, the remaining at 1 h, 1 µM in series [4] came out at 83%; in [11], 87%. Further, the inhibition at 10 µM against hERG (KCNH2) was 11.8%. The inhibition at 5 min, 10 µM in series [9] came to 43.2%.
For the compound `Cn1c(Nc2c(F)cccc2Cl)nc2cc(C(=O)Nc3cccc(C(F)(F)F)c3)c3c(c21)CC(C)(C)O3`, the IC50 came to 0.0043 µM in series [1] and 0.405 µM at Prostaglandin E synthase. Also, the inhibition at 20 min, 10 µM at CYP2D6 amounted to 29%. The fraction unbound at 5 h, 10 µM in series [2] is 0.0028. For the same compound, the inhibition in [3] worked out at 24%; in series [5] it was 3.9%; with CHO, 3.4%; in series [6] it was 22.1%; in series [7], 16.5%; in series [8] it was 7.9%. In addition, in series [10], the inhibition is 5.2%. Moreover, the results for the remaining at 1 h, 1 µM in series [4] and in series [11] were 98% and 89%, respectively. Besides, the inhibition at 10 µM against hERG (KCNH2) amounted to 26.5%. The inhibition at 5 min, 10 µM in [9] was 6.5%.
Regarding `CC1(C)Cc2c(c(C(=O)Nc3ccc(F)c(C(F)(F)F)c3)cc3nc(Nc4c(F)cccc4Cl)[nH]c23)O1`, the IC50 in [1] stood at 0.024 µM; on Prostaglandin E synthase it was 0.208 µM. Besides, the inhibition at 20 min, 10 µM on CYP2D6 amounted to 19%. Moreover, in series [2], the fraction unbound at 5 h, 10 µM is 0.0136. Also, the inhibition in [3] was 0%; in series [5] it was 2.5%; in the series with CHO, 10.5%; in series [6], 25.5%; in series [7] it was 0%; in [8] it was 11.6%. Besides, the inhibition in series [10] is 22.1%. Also, the remaining at 1 h, 1 µM in series [4] came to 100%; in series [11], 91%. For the same compound, on hERG (KCNH2), the inhibition at 10 µM worked out at 3.8%. Also, the inhibition at 5 min, 10 µM in series [9] turned out to be 23.1%.
With `CC1(C)Cc2c(c(C(=O)Nc3ccc(C(F)(F)F)cn3)cc3nc(Nc4c(Cl)cccc4Cl)[nH]c23)O1`, the IC50 in series [1] turned out to be 0.012 µM; at Prostaglandin E synthase it was 0.261 µM. Also, the inhibition at 20 min, 10 µM on CYP2D6 was 9%. Besides, in series [2], the fraction unbound at 5 h, 10 µM is 0.0016. Further, the inhibition in series [3] was 0%; in [5] it was 4.3%; in the series with CHO, 7.1%; in series [6] it was 1.3%; in [7] it was 15.1%; in [8], 7.8%. Also, the inhibition in [10] came out at 10.9%. In addition, the remaining at 1 h, 1 µM turned out to be 91% in series [4] and 88% in series [11]. In addition, on hERG (KCNH2), the inhibition at 10 µM turned out to be 5.4%. Besides, the inhibition at 5 min, 10 µM in series [9] is 35.9%.
Regarding `Cc1cccc(Cl)c1Nc1nc2cc(C(=O)Nc3cc(C(F)(F)F)ccc3F)c3c(c2[nH]1)CC(C)(C)O3`, the IC50 in series [1] is 0.019 µM; on Prostaglandin E synthase, 0.222 µM. Also, on CYP2D6, the inhibition at 20 min, 10 µM is -2%. In series [2], the fraction unbound at 5 h, 10 µM was 0.0004. Moreover, the inhibition in series [3] is 21.1%; in series [5], 7.5%; in the series with CHO, 0%; in series [6], 0.87%; in [7] it was 19.5%; in series [8] it was 23.5%. Also, the inhibition in series [10] came out at 8.2%. Besides, the remaining at 1 h, 1 µM in series [4] stood at 100%; in [11] it was 97%. Moreover, the inhibition at 10 µM on hERG (KCNH2) was determined as 12.3%. For the same compound, the inhibition at 5 min, 10 µM in series [9] turned out to be 31%.

For the origin of these results see ChEMBL document CHEMBL4219124, “Alleviating CYP and hERG liabilities by structure optimization of dihydrofuran-fused tricyclic benzo[d]imidazole series - Potent, selective and orally efficacious microsomal prostaglandin E synthase-1 (mPGES-1) inhibitors: Part-2” (Bioorg Med Chem Lett, 2018).
